Results as given in ChEMBL document CHEMBL1212889, “Novel antifungal agents: triazolopyridines as inhibitors of beta-1,6-glucan synthesis” (Bioorg Med Chem, 2010).
Converted amounts (≈) assume the structure as drawn.

Tested on: Saccharomyces cerevisiae
Assay: Antimicrobial activity against Saccharomyces cerevisiae AY14 using alamar blue stain by microdilution assay
Assay type: functional
Details: not given
Method in brief: (§1)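 Modified CLSI microdilution in RPMI 1640 with 0.165 M MOPS, plus alamar blue redox indicator. Inoculum was 1 × 10³ to 1 × 10⁴ cells/mL and incubation ran 18–72 h, both set per strain by growth speed, at 30 °C. OD570 was read and MIC-2 taken as the lowest concentration giving 50% absorbance reduction versus the drug-free control.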

Structure (SMILES)	MIC [µg/mL]
Cc1cn2c(N3CC[C@H](N(C)C)C3)c(-c3ccccc3)c(C)c(C#N)c2n1	1 (≈ 2.78 µM)
Cc1c(-c2ccccc2)c(N2CC[C@H](N(C)C)C2)n2nc(C(C)(C)C)cc2c1C#N	1 (≈ 2.49 µM)
Cc1c(-c2ccccc2)c(N2CC[C@H](N(C)C)C2)n2nc(C(C)(C)CO)nc2c1C#N	0.125 (≈ 0.299 µM)
Cc1c(-c2ccccc2)c(N2CC[C@H](N(C)C)C2)n2nc(C(C)(C)COCc3ccccc3)nc2c1C#N	0.063 (≈ 0.124 µM)
Cc1c(-c2ccccc2)c(N2CC[C@H](N(C)C)C2)n2nc(C(C)(C)C)nc2c1C#N	0.063 (≈ 0.157 µM)
CCc1nc2c(C#N)c(C)c(-c3ccccc3)c(N3CC[C@H](N(C)C)C3)n2n1	0.063 (≈ 0.168 µM)
Cc1c(-c2ccccc2)c(N2CC[C@H](N(C)C)C2)n2nc(C3CC3)nc2c1C#N	0.032 (≈ 0.0828 µM)
Cc1c(-c2ccccc2)c(N2CC[C@H](N(C)C)C2)n2cc(C(C)(C)C)nc2c1C#N	0.125 (≈ 0.311 µM)

Tested on: not listed separately
Assay: Solubility of the compound at pH 6.8
Assay type: physicochemical
Details: buffer
Method in brief: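 Water solubility measured at pH 6.8.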

Structure (SMILES)	solubility [µg/mL]
Cc1cn2c(N3CC[C@H](N(C)C)C3)c(-c3ccccc3)c(C)c(C#N)c2n1	356 (≈ 990 µM)
Cc1c(-c2ccccc2)c(N2CC[C@H](N(C)C)C2)n2nc(C(C)(C)C)cc2c1C#N	< 2
Cc1c(-c2ccccc2)c(N2CC[C@H](N(C)C)C2)n2nc(C(C)(C)CO)nc2c1C#N	140 (≈ 334 µM)
Cc1c(-c2ccccc2)c(N2CC[C@H](N(C)C)C2)n2nc(C(C)(C)COCc3ccccc3)nc2c1C#N	< 3
Cc1c(-c2ccccc2)c(N2CC[C@H](N(C)C)C2)n2nc(C(C)(C)C)nc2c1C#N	16 (≈ 39.7 µM)
CCc1nc2c(C#N)c(C)c(-c3ccccc3)c(N3CC[C@H](N(C)C)C3)n2n1	228 (≈ 609 µM)
Cc1c(-c2ccccc2)c(N2CC[C@H](N(C)C)C2)n2nc(C3CC3)nc2c1C#N	57 (≈ 147 µM)
Cc1c(-c2ccccc2)c(N2CC[C@H](N(C)C)C2)n2cc(C(C)(C)C)nc2c1C#N	27 (≈ 67.2 µM)

Tested on: Candida tropicalis
Assay: Antimicrobial activity against Candida tropicalis IAM 4965 using alamar blue stain by microdilution assay
Assay type: functional
Details: not given
Method in brief: as §1

Structure (SMILES)	MIC [µg/mL]
Cc1cn2c(N3CC[C@H](N(C)C)C3)c(-c3ccccc3)c(C)c(C#N)c2n1	> 4
Cc1c(-c2ccccc2)c(N2CC[C@H](N(C)C)C2)n2nc(C(C)(C)C)cc2c1C#N	1 (≈ 2.49 µM)
Cc1c(-c2ccccc2)c(N2CC[C@H](N(C)C)C2)n2nc(C(C)(C)CO)nc2c1C#N	0.25 (≈ 0.597 µM)
Cc1c(-c2ccccc2)c(N2CC[C@H](N(C)C)C2)n2nc(C(C)(C)COCc3ccccc3)nc2c1C#N	0.125 (≈ 0.246 µM)
Cc1c(-c2ccccc2)c(N2CC[C@H](N(C)C)C2)n2nc(C(C)(C)C)nc2c1C#N	0.25 (≈ 0.621 µM)
CCc1nc2c(C#N)c(C)c(-c3ccccc3)c(N3CC[C@H](N(C)C)C3)n2n1	1 (≈ 2.67 µM)
Cc1c(-c2ccccc2)c(N2CC[C@H](N(C)C)C2)n2nc(C3CC3)nc2c1C#N	1 (≈ 2.59 µM)
Cc1c(-c2ccccc2)c(N2CC[C@H](N(C)C)C2)n2cc(C(C)(C)C)nc2c1C#N	4 (≈ 9.96 µM)

Tested on: Candida albicans
Assay: Antimicrobial activity against Candida albicans ATCC 24433 by microdilution assay
Assay type: functional
Details: not given
Method in brief: (§2)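 CLSI broth microdilution, modified to incubate at 30 °C. MIC-0 is the lowest drug concentration giving an optically clear well. Table footnote: the endpoint was the lowest concentration producing a prominent reduction in turbidity. Drug range 0.004 to 128 µg/mL.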

Structure (SMILES)	MIC [µg/mL]
Cc1c(-c2ccccc2)c(N2CC[C@H](N(C)C)C2)n2nc(C(C)(C)C)nc2c1C#N	> 128

Tested on: not listed separately
Assay: Octanol-phosphate buffered saline partition coefficient, log D of the compound at pH 6.8
Assay type: physicochemical
Details: not given
Method in brief: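 Shake partition between 1-octanol and phosphate-buffered saline at pH 6.8. Layers were separated by centrifugation at 3000 rpm for 10 min, and each layer was assayed by LC/MS on a C18 column with an ammonium acetate (pH 4.5)/acetic acid–acetonitrile gradient. Log D was computed from the partition coefficient.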

Structure (SMILES)	logD
Cc1cn2c(N3CC[C@H](N(C)C)C3)c(-c3ccccc3)c(C)c(C#N)c2n1	1.9
Cc1c(-c2ccccc2)c(N2CC[C@H](N(C)C)C2)n2nc(C(C)(C)C)cc2c1C#N	4.8
Cc1c(-c2ccccc2)c(N2CC[C@H](N(C)C)C2)n2nc(C(C)(C)CO)nc2c1C#N	1.8
Cc1c(-c2ccccc2)c(N2CC[C@H](N(C)C)C2)n2nc(C(C)(C)COCc3ccccc3)nc2c1C#N	3.8
Cc1c(-c2ccccc2)c(N2CC[C@H](N(C)C)C2)n2nc(C(C)(C)C)nc2c1C#N	3.1
CCc1nc2c(C#N)c(C)c(-c3ccccc3)c(N3CC[C@H](N(C)C)C3)n2n1	2.1
Cc1c(-c2ccccc2)c(N2CC[C@H](N(C)C)C2)n2nc(C3CC3)nc2c1C#N	2.4
Cc1c(-c2ccccc2)c(N2CC[C@H](N(C)C)C2)n2cc(C(C)(C)C)nc2c1C#N	3

Tested on: Nakaseomyces glabratus
Assay: Antimicrobial activity against Candida glabrata IFO 0622 by microdilution assay
Assay type: functional
Details: not given
Method in brief: as §2

Structure (SMILES)	MIC [µg/mL]
Cc1c(-c2ccccc2)c(N2CC[C@H](N(C)C)C2)n2nc(C(C)(C)C)nc2c1C#N	≤ 0.125

Tested on: Candida albicans
Assay: Antimicrobial activity against Candida albicans ATCC 24433 using alamar blue stain by microdilution assay
Assay type: functional
Details: not given
Method in brief: as §1

Structure (SMILES)	MIC [µg/mL]
Cc1cn2c(N3CC[C@H](N(C)C)C3)c(-c3ccccc3)c(C)c(C#N)c2n1	> 4
Cc1c(-c2ccccc2)c(N2CC[C@H](N(C)C)C2)n2nc(C(C)(C)C)cc2c1C#N	4 (≈ 9.96 µM)
Cc1c(-c2ccccc2)c(N2CC[C@H](N(C)C)C2)n2nc(C(C)(C)CO)nc2c1C#N	> 4
Cc1c(-c2ccccc2)c(N2CC[C@H](N(C)C)C2)n2nc(C(C)(C)COCc3ccccc3)nc2c1C#N	> 4
Cc1c(-c2ccccc2)c(N2CC[C@H](N(C)C)C2)n2nc(C(C)(C)C)nc2c1C#N	> 4
CCc1nc2c(C#N)c(C)c(-c3ccccc3)c(N3CC[C@H](N(C)C)C3)n2n1	> 4
Cc1c(-c2ccccc2)c(N2CC[C@H](N(C)C)C2)n2nc(C3CC3)nc2c1C#N	> 4
Cc1c(-c2ccccc2)c(N2CC[C@H](N(C)C)C2)n2cc(C(C)(C)C)nc2c1C#N	4 (≈ 9.96 µM)

Tested on: Pichia kudriavzevii
Assay: Antimicrobial activity against Candida krusei TIMM 0269 by microdilution assay
Assay type: functional
Details: not given
Method in brief: as §2

Structure (SMILES)	MIC [µg/mL]
Cc1c(-c2ccccc2)c(N2CC[C@H](N(C)C)C2)n2nc(C(C)(C)C)nc2c1C#N	16 (≈ 39.7 µM)

Tested on: Saccharomyces cerevisiae
Assay: Antimicrobial activity against Saccharomyces cerevisiae AY14 by microdilution assay
Assay type: functional
Details: not given
Method in brief: as §2

Structure (SMILES)	MIC [µg/mL]
Cc1c(-c2ccccc2)c(N2CC[C@H](N(C)C)C2)n2nc(C(C)(C)C)nc2c1C#N	≤ 0.125

Tested on: Candida tropicalis
Assay: Antimicrobial activity against Candida tropicalis TIMM 0313 by microdilution assay
Assay type: functional
Details: not given
Method in brief: as §2

Structure (SMILES)	MIC [µg/mL]
Cc1c(-c2ccccc2)c(N2CC[C@H](N(C)C)C2)n2nc(C(C)(C)C)nc2c1C#N	2 (≈ 4.97 µM)

Tested on: Liver microsomes
Assay: Metabolic stability in human liver microsomes
Assay type: ADME, Microsome
Details: not given
Method in brief: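 Compound at 1 µM final with human liver microsomes (0.5 mg/mL protein) in sodium phosphate buffer pH 7.4, preincubated 20 min at 37 °C. NADPH started the reaction, and MeOH stopped it after 30 min. Samples were centrifuged at 4 °C, and parent loss was measured by LC/MS/MS.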

Structure (SMILES)	Stability [%]
Cc1cn2c(N3CC[C@H](N(C)C)C3)c(-c3ccccc3)c(C)c(C#N)c2n1	71
Cc1c(-c2ccccc2)c(N2CC[C@H](N(C)C)C2)n2nc(C(C)(C)C)cc2c1C#N	12
Cc1c(-c2ccccc2)c(N2CC[C@H](N(C)C)C2)n2nc(C(C)(C)CO)nc2c1C#N	64
Cc1c(-c2ccccc2)c(N2CC[C@H](N(C)C)C2)n2nc(C(C)(C)COCc3ccccc3)nc2c1C#N	9
Cc1c(-c2ccccc2)c(N2CC[C@H](N(C)C)C2)n2nc(C(C)(C)C)nc2c1C#N	9
CCc1nc2c(C#N)c(C)c(-c3ccccc3)c(N3CC[C@H](N(C)C)C3)n2n1	54
Cc1c(-c2ccccc2)c(N2CC[C@H](N(C)C)C2)n2nc(C3CC3)nc2c1C#N	48
Cc1c(-c2ccccc2)c(N2CC[C@H](N(C)C)C2)n2cc(C(C)(C)C)nc2c1C#N	16

Tested on: Pichia kudriavzevii
Assay: Antimicrobial activity against Candida krusei ATCC 44507 using alamar blue stain by microdilution assay
Assay type: functional
Details: not given
Method in brief: as §1

Structure (SMILES)	MIC [µg/mL]
Cc1cn2c(N3CC[C@H](N(C)C)C3)c(-c3ccccc3)c(C)c(C#N)c2n1	> 4
Cc1c(-c2ccccc2)c(N2CC[C@H](N(C)C)C2)n2nc(C(C)(C)C)cc2c1C#N	4 (≈ 9.96 µM)
Cc1c(-c2ccccc2)c(N2CC[C@H](N(C)C)C2)n2nc(C(C)(C)CO)nc2c1C#N	> 4
Cc1c(-c2ccccc2)c(N2CC[C@H](N(C)C)C2)n2nc(C(C)(C)COCc3ccccc3)nc2c1C#N	> 4
Cc1c(-c2ccccc2)c(N2CC[C@H](N(C)C)C2)n2nc(C(C)(C)C)nc2c1C#N	> 4
CCc1nc2c(C#N)c(C)c(-c3ccccc3)c(N3CC[C@H](N(C)C)C3)n2n1	> 4
Cc1c(-c2ccccc2)c(N2CC[C@H](N(C)C)C2)n2nc(C3CC3)nc2c1C#N	> 4
Cc1c(-c2ccccc2)c(N2CC[C@H](N(C)C)C2)n2cc(C(C)(C)C)nc2c1C#N	4 (≈ 9.96 µM)

Tested on: Nakaseomyces glabratus
Assay: Antimicrobial activity against Candida glabrata ATCC 48435 using alamar blue stain by microdilution assay
Assay type: functional
Details: not given
Method in brief: as §1

Structure (SMILES)	MIC [µg/mL]
Cc1cn2c(N3CC[C@H](N(C)C)C3)c(-c3ccccc3)c(C)c(C#N)c2n1	0.5 (≈ 1.39 µM)
Cc1c(-c2ccccc2)c(N2CC[C@H](N(C)C)C2)n2nc(C(C)(C)C)cc2c1C#N	1 (≈ 2.49 µM)
Cc1c(-c2ccccc2)c(N2CC[C@H](N(C)C)C2)n2nc(C(C)(C)CO)nc2c1C#N	0.25 (≈ 0.597 µM)
Cc1c(-c2ccccc2)c(N2CC[C@H](N(C)C)C2)n2nc(C(C)(C)COCc3ccccc3)nc2c1C#N	0.125 (≈ 0.246 µM)
Cc1c(-c2ccccc2)c(N2CC[C@H](N(C)C)C2)n2nc(C(C)(C)C)nc2c1C#N	0.063 (≈ 0.157 µM)
CCc1nc2c(C#N)c(C)c(-c3ccccc3)c(N3CC[C@H](N(C)C)C3)n2n1	0.125 (≈ 0.334 µM)
Cc1c(-c2ccccc2)c(N2CC[C@H](N(C)C)C2)n2nc(C3CC3)nc2c1C#N	0.063 (≈ 0.163 µM)
Cc1c(-c2ccccc2)c(N2CC[C@H](N(C)C)C2)n2cc(C(C)(C)C)nc2c1C#N	0.25 (≈ 0.623 µM)
